# “And” between values parts separate entries of the source, which are not always exact repeats. Equal values may be shown once.
# Assays:
# Type in all cases: functional, Urine
# [1] = tested on: Rattus norvegicus; assay: Total Cl- milliequivalents excretion in diuretic test at the dose of 150 mg/kg
# [2] = tested on: Rattus norvegicus; assay: Total K+ milliequivalents excretion in diuretic test at the dose of 150 mg/kg
# [3] = tested on: Rattus norvegicus; assay: Total Na+ milliequivalents excretion in diuretic test at the dose of 150 mg/kg
# [4] = tested on: Rattus norvegicus; assay: Diuretic activity by measuring the urinary output at the dose of 150 mg/kg
# Procedure, shortened: (§1)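 Groups of eight male Sprague–Dawley-derived rats, fasted 18 h with water ad libitum, received oral doses by dosing needle in 5% acacia–isotonic saline; the vehicle served as control. Rats were placed in metabolism cages with no food or water, and urine was collected for 5 h. Bladders were then emptied by pulling at the tail base (modified Lipschitz method).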
# [5] = tested on: Rattus norvegicus; assay: Diuretic activity by measuring the urinary output at the dose of 25 mg/kg
# Procedure, shortened: (§2)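 Male Sprague–Dawley rats (195–225 g) were fasted and deprived of water for 18 h. The compound was given orally, dissolved in 25 mL/kg saline; controls got saline alone. Groups of eight were housed as pairs in metabolism cages. Urine volume was read at 2 and 5 h, with total Na+, Cl− and K+ mequiv excreted. Values are mean ± SEM, N = 8.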
# [6] = tested on: Rattus norvegicus; assay: Diuretic activity by measuring the urinary output at the dose of 400 mg/kg; procedure, shortened: as §1
# [7] = tested on: Rattus norvegicus; assay: Diuretic activity by measuring the urinary output at the dose of 100 mg/kg; procedure, shortened: as §1
# [8] = tested on: Rattus norvegicus; assay: Diuretic activity by measuring the urinary output at the dose of 75 mg/kg; procedure, shortened: as §1
# [9] = tested on: Rattus norvegicus; assay: Total Cl- milliequivalents excretion in diuretic test at the dose of 75 mg/kg
# [10] = tested on: Rattus norvegicus; assay: Total Na+ milliequivalents excretion in diuretic test at the dose of 75 mg/kg
# [11] = tested on: Rattus norvegicus; assay: Total Na+ milliequivalents excretion in diuretic test at the dose of 25 mg/kg; procedure, shortened: as §2
# [12] = tested on: Rattus norvegicus; assay: Total Cl- milliequivalents excretion in diuretic test at the dose of 25 mg/kg; procedure, shortened: as §2
# [13] = tested on: Rattus norvegicus; assay: Total K+ milliequivalents excretion in diuretic test at the dose of 25 mg/kg; procedure, shortened: as §2
# [14] = tested on: Rattus norvegicus; assay: Diuretic activity by measuring the urinary output after 2 hr at the dose of 3 mg/kg
# Procedure, shortened: (§3)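 Male Sprague–Dawley rats (195–225 g) were fasted and deprived of water for 18 h, then dosed orally with compound dissolved in 25 mL/kg saline. Controls got 25 mL/kg saline alone. Groups of eight were used, housed two rats per metabolism cage right after dosing. Urine volume was collected at 2 h and 5 h after dosing. Values are mean ± SEM per cage pair, N = 8.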
# [15] = tested on: Rattus norvegicus; assay: Diuretic activity by measuring the urinary output after 2 hr at the dose of 25 mg/kg; procedure, shortened: as §3
# [16] = tested on: Rattus norvegicus; assay: Total K+ milliequivalents excretion in diuretic test at the dose of 27 mg/kg
# Procedure, shortened: (§4)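 Oral dosing was in 25 mL/kg saline to male Sprague–Dawley rats (195–225 g) after 18 h without food or water, with saline-only controls. Groups of eight were kept two per metabolism cage. Urinary Na+, Cl− and K+ were reported as total mequiv excreted, with electrolyte analysis done externally. Values are mean ± SEM of two rats per cage, N = 8.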
# [17] = tested on: Rattus norvegicus; assay: Total Cl- milliequivalents excretion in diuretic test at the dose of 9 mg/kg; procedure, shortened: as §4
# [18] = tested on: Rattus norvegicus; assay: Diuretic activity by measuring the urinary output after 5 hr at the dose of 9 mg/kg; procedure, shortened: as §3
# [19] = tested on: Rattus norvegicus; assay: Diuretic activity by measuring the urinary output after 5 hr at the dose of 3 mg/kg; procedure, shortened: as §3
# [20] = tested on: Rattus norvegicus; assay: Total Na+ milliequivalents excretion in diuretic test at the dose of 81 mg/kg; procedure, shortened: as §4
# [21] = tested on: Rattus norvegicus; assay: Total K+ milliequivalents excretion in diuretic test at the dose of 3 mg/kg; procedure, shortened: as §4
# [22] = tested on: Rattus norvegicus; assay: Diuretic activity by measuring the urinary output after 2 hr at the dose of 9 mg/kg; procedure, shortened: as §3
# [23] = tested on: Rattus norvegicus; assay: Total Na+ milliequivalents excretion in diuretic test at the dose of 9 mg/kg; procedure, shortened: as §4
# [24] = tested on: Rattus norvegicus; assay: Diuretic activity by measuring the urinary output after 5 hr at the dose of 27 mg/kg; procedure, shortened: as §3
# [25] = tested on: Rattus norvegicus; assay: Total Cl- milliequivalents excretion in diuretic test at the dose of 81 mg/kg; procedure, shortened: as §4
# [26] = tested on: Rattus norvegicus; assay: Diuretic activity by measuring the urinary output after 5 hr at the dose of 81 mg/kg; procedure, shortened: as §3
# [27] = tested on: Rattus norvegicus; assay: Diuretic activity by measuring the urinary output after 2 hr at the dose of 81 mg/kg; procedure, shortened: as §3
# [28] = tested on: Rattus norvegicus; assay: Total Na+ milliequivalents excretion in diuretic test at the dose of 27 mg/kg; procedure, shortened: as §4
# [29] = tested on: Rattus norvegicus; assay: Diuretic activity by measuring the urinary output after 5 hr at the dose of 25 mg/kg; procedure, shortened: as §3
# [30] = tested on: Rattus norvegicus; assay: Total K+ milliequivalents excretion in diuretic test at the dose of 9 mg/kg; procedure, shortened: as §4
# [31] = tested on: Rattus norvegicus; assay: Total Cl- milliequivalents excretion in diuretic test at the dose of 3 mg/kg; procedure, shortened: as §4
# [32] = tested on: Rattus norvegicus; assay: Diuretic activity by measuring the urinary output after 2 hr at the dose of 27 mg/kg; procedure, shortened: as §3
# [33] = tested on: Rattus norvegicus; assay: Total Cl- milliequivalents excretion in diuretic test at the dose of 27 mg/kg; procedure, shortened: as §4
# [34] = tested on: Rattus norvegicus; assay: Total Na+ milliequivalents excretion in diuretic test at the dose of 3 mg/kg; procedure, shortened: as §4
# [35] = tested on: Rattus norvegicus; assay: Total K+ milliequivalents excretion in diuretic test at the dose of 81 mg/kg; procedure, shortened: as §4
# [36] = tested on: Rattus norvegicus; assay: Total Cl- milliequivalents excretion in diuretic test at the dose of 12 mg/kg; procedure, shortened: as §2
# [37] = tested on: Rattus norvegicus; assay: Total K+ milliequivalents excretion in diuretic test at the dose of 1 mg/kg; procedure, shortened: as §2
# [38] = tested on: Rattus norvegicus; assay: Diuretic activity by measuring the urinary output after 2 hr at the dose of 1 mg/kg; procedure, shortened: as §2
# [39] = tested on: Rattus norvegicus; assay: Diuretic activity by measuring the urinary output after 2 hr at the dose of 12 mg/kg; procedure, shortened: as §2
# [40] = tested on: Rattus norvegicus; assay: Diuretic activity by measuring the urinary output after 5 hr at the dose of 12 mg/kg; procedure, shortened: as §2
# [41] = tested on: Rattus norvegicus; assay: Total Na+ milliequivalents excretion in diuretic test at the dose of 12 mg/kg; procedure, shortened: as §2
# [42] = tested on: Rattus norvegicus; assay: Total Cl- milliequivalents excretion in diuretic test at the dose of 1 mg/kg; procedure, shortened: as §2
# [43] = tested on: Rattus norvegicus; assay: Total K+ milliequivalents excretion in diuretic test at the dose of 12 mg/kg; procedure, shortened: as §2
# [44] = tested on: Rattus norvegicus; assay: Total Cl-mequiv excretion in diuretic test at the dose of 3 mg/kg; procedure, shortened: as §2
# [45] = tested on: Rattus norvegicus; assay: Total Na+ milliequivalents excretion in diuretic test at the dose of 1 mg/kg; procedure, shortened: as §2
# [46] = tested on: Rattus norvegicus; assay: Diuretic activity by measuring the urinary output at the dose of 20 mg/kg; procedure, shortened: as §1
# [47] = tested on: Rattus norvegicus; assay: Diuretic activity by measuring the urinary output at the dose of 40 mg/kg; procedure, shortened: as §1
# [48] = tested on: Rattus norvegicus; assay: Total K+ milliequivalents excretion in diuretic test at the dose of 75 mg/kg
smiles,measurement,setting,value
CC1(C(=O)NCc2cccnc2)NC(=O)c2ccccc2N1 (stereo not given),Excretion,[1],1.5 m equiv
same,Excretion,[2],0.5 m equiv
same,Excretion,[3],1.4 m equiv
same,Control,[4],120%
O=C1NC(c2ccco2)Nc2ncccc21 (stereo not given),Control,[5],121%
same,Control,[6],193%
same,Control,[7],194%
O=C1NC(c2ccc([N+](=O)[O-])cc2)Nc2ncccc21 (stereo not given),Control,[5],110%
same,Control,[8],115%
same,Excretion,[9],1.7 m equiv
same,Excretion,[10]; 75 mg/kg,1.5 m equiv and 0.6 m equiv
same,Excretion,[11],1.2 m equiv
same,Excretion,[12],1.3 m equiv
same,Excretion,[13],0.4 m equiv
O=C1NC(c2ccccc2)Nc2ncccc21 (stereo not given),Control,[5],114%
same,Control,[8],146%
same,Excretion,[9],1.8 m equiv
same,Excretion,[11],1.3 m equiv
same,Excretion,[12],1.4 m equiv
same,Excretion,[13],0.5 m equiv
O=C1NC(c2cccnc2)Nc2ncccc21 (stereo not given),Excretion,[14],4.4 mL
same,Control,[5],221%
same,Excretion,[15],8 mL
same,Excretion,[16],0.6 m equiv
same,Excretion,[17],1.3 m equiv
same,Excretion,[18],7.6 mL
same,Control,[6],185%
same,Excretion,[19],8.1 mL
same,Excretion,[20],2.6 m equiv
same,Excretion,[21],0.4 m equiv
same,Excretion,[11],2.5 m equiv
same,Excretion,[22],3 mL
same,Excretion,[23],1.1 m equiv
same,Excretion,[24],20.1 mL
same,Excretion,[25],2.6 m equiv
same,Control,[7],220%
same,Excretion,[12],2.8 m equiv
same,Excretion,[26],19.6 mL
same,Excretion,[27],6 mL
same,Excretion,[28],2.2 m equiv
same,Excretion,[29],21 mL
same,Excretion,[30],0.4 m equiv
same,Excretion,[31],1.6 m equiv
same,Excretion,[32],10.4 mL
same,Excretion,[33],2.6 m equiv
same,Excretion,[34],1.4 m equiv
same,Excretion,[35],0.4 m equiv
same,Excretion,[13],0.6 m equiv
Oc1nc(-c2ccco2)nc2ncccc12,Control,[5],167%
same,Control,[6],36%
same,Control,[7],212%
NS(=O)(=O)c1cc2c(cc1Cl)NCNS2(=O)=O [HYDROCHLOROTHIAZIDE],Excretion,[14],8.1 mL
same,Control,[5],201%
same,Excretion,[36],2.8 m equiv
same,Excretion,[16],0.8 m equiv
same,Excretion,[17],2.7 m equiv
same,Excretion,[37],0.6 m equiv
same,Excretion,[38],7.8 mL
same,Excretion,[18],14.6 mL
same,Excretion,[39],7.9 mL
same,Excretion,[40],16 mL and 13.9 mL
same,Excretion,[19],15.8 mL
same,Excretion,[21],0.6 m equiv
same,Excretion,[41],2.5 m equiv
same,Excretion,[42],2.5 m equiv
same,Excretion,[22],7.5 mL
same,Excretion,[23],2.2 m equiv
same,Excretion,[24],15.1 mL
same,Excretion,[28],2.5 m equiv
same,Excretion,[30],0.6 m equiv
same,Excretion,[43],0.7 m equiv and 0.6 m equiv
same,Excretion,[44],2.7 m equiv
same,Excretion,[45],2 m equiv
same,Excretion,[32],8.4 mL
same,Excretion,[33],3 m equiv
same,Excretion,[34],2.4 m equiv
O=C1NC(c2cc(Br)co2)Nc2ncccc21 (stereo not given),Control,[5],101%
same,Control,[6],110%
same,Control,[7],94%
NS(=O)(=O)c1cc(C(=O)O)c(NCc2ccco2)cc1Cl [FUROSEMIDE],Control,[46],444%
same,Control,[47],517%
O=C1NC(c2cccnc2)Nc2nccnc21 (stereo not given),Control,[8],97%
same,Excretion,[9],1.2 m equiv
same,Excretion,[48],0.4 m equiv
same,Excretion,[10],1.2 m equiv
